In ChEMBL document CHEMBL1926567, “Triterpenoids as inhibitors of erythrocytic and liver stages of Plasmodium infections” (Bioorg Med Chem, 2011):
The source made the active and inactive calls. No cut-off for these calls is given here.

Key:
[1] = test system: Plasmodium falciparum; test: Antimalarial activity against chloroquine-resistant Plasmodium falciparum Dd2 infected in erythrocytes after 48 hrs by SYBR green 1-based fluorescence assay; format: functional, organism-based; details: Dd2, 48 h
In short: (§1)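 P. falciparum (3D7 or Dd2) grown in fresh human erythrocytes in RPMI 1640 with 25 mM HEPES, 6.8 mM hypoxanthine and 10% AlbuMAX II, at 37 °C under 5% O2, 3–5% CO2 and N2. Ring-stage cultures at 1% parasitaemia and 2% haematocrit were exposed in duplicate to 0.156–100 µg/mL (from DMSO stocks) for 48 h at 37 °C. SYBR Green I lysis buffer was then added for 1 h in the dark; fluorescence read at ex 485/em 535 nm. IC50 is the mean of three independent experiments.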

[2] = Selectivity index, ratio of IC50 for human MCF7 cells to IC50 for chloroquine-sensitive Plasmodium falciparum 3D7; format: toxicity, cell-based; details: read-out: Ratio IC50
In short: (§2)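 MCF-7 cells were grown in RPMI 1640 with 10% heat-inactivated horse serum and 2 mM L-glutamine. Cells (2×10^4 per well) were exposed to increasing compound concentrations for 24 h at 37 °C, then given MTT for 4 h and SDS overnight; OD read at 550 nm (ref 630 nm). Growth-inhibition IC50 from three experiments.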

[3] = Selectivity index, ratio of IC50 for human MCF7 cells to IC50 for chloroquine-resistant Plasmodium falciparum Dd2; format: toxicity, cell-based; details: read-out: Ratio IC50; in short: as §2
[4] = test system: Plasmodium berghei; test: Antimalarial activity against transgenic Plasmodium berghei expressing PbGFP-Luc-con infected in human HuH7 cells assessed as reduction of parasite invasion at 15 uM by luciferase based assay; format: functional, organism-based; details: Huh-7
[5] = test system: Plasmodium berghei; test: Antimalarial activity against transgenic Plasmodium berghei expressing PbGFP-Luc-con infected in human HuH7 cells assessed as reduction of parasite motility at 15 uM by luciferase based assay; format: functional, organism-based; details: Huh-7
[6] = test system: Plasmodium berghei; test: Antimalarial activity against liver stage of transgenic Plasmodium berghei expressing PbGFP-Luc-con infected in human HuH7 cells at 1 to 15 uM after 48 hrs by bioluminescence method; format: functional, organism-based; details: Huh-7
In short: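 Huh-7 human hepatoma cells (12×10^3/well) seeded the day before; compounds at 1, 5 and 15 uM added 1 h before sporozoites of luciferase-expressing P. berghei PbGFP-Luc_con, freshly dissected from infected female Anopheles stephensi salivary glands. Plates centrifuged 1700g for 5 min after sporozoite addition. Luminescence read 48 h post-infection versus DMSO controls. Primaquine positive control; three independent measurements.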

[7] = test system: Plasmodium berghei; test: Antimalarial activity against transgenic Plasmodium berghei expressing PbGFP-Luc-con infected in human HuH7 cells assessed as reduction of intracellular liver stage development at 15 uM by luciferase based assay; format: functional, organism-based; details: Huh-7
[8] = test system: Huh-7; test: Cytotoxicity against human HuH7 cells at 15 uM by alamar blue fluorescence assay; format: cell-based; details: huh-7, 15 µM
In short: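 Huh-7 cells cultured in RPMI 1640 with 10% FCS and 10 mM HEPES pH 7 at 37 °C, 5% CO2. Cells seeded the day before, exposed to compounds (1, 5, 15 uM) and infected in parallel with the liver-stage assay. Viability read as AlamarBlue fluorescence (cell confluency), compared with DMSO controls; three independent measurements.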

[9] = test system: Hepatocyte; test: Cytotoxicity against mouse primary hepatocytes at 15 uM after 24 hrs by alamar blue fluorescence assay; format: cell-based
In short: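 Mouse primary hepatocytes incubated with compounds for 24 h, then with AlamarBlue-containing medium for 1 h before fluorescence reading. Signal normalized to cells treated with 500 μM H2O2 as positive control and compared with a DMSO control at the amount present in the highest drug concentration.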

[10] = test system: MCF7; test: Cytotoxicity against human MCF7 cells after 24 hrs by MTT assay; format: cell-based; details: MCF7, 24 h
In short: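 MCF-7 cells grown in RPMI 1640 with 10% heat-inactivated horse serum and 2 mM L-glutamine at 37 °C, 5% CO2. 2×10^4 cells/well exposed to increasing compound concentrations for 24 h. MTT added for 4 h, then 10% SDS overnight; OD at 550 nm (reference 630 nm). Percent growth inhibition calculated relative to cell and medium controls; IC50 given as mean ± SD of three experiments.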

[11] = test system: Plasmodium falciparum; test: Antimalarial activity against chloroquine-sensitive Plasmodium falciparum 3D7 infected in erythrocytes after 48 hrs by SYBR green 1-based fluorescence assay; format: functional, organism-based; details: 3D7, 48 h; in short: as §1
[12] = test system: Plasmodium falciparum; test: Ratio of balsaminol-F IC50 to compound IC50 for chloroquine-resistant Plasmodium falciparum Dd2; format: functional
[13] = test system: Plasmodium falciparum; test: Ratio of balsaminol-F IC50 to compound IC50 for chloroquine-sensitive Plasmodium falciparum 3D7; format: functional

Compound | IC50 [1] [µM] | selectivity ratio [2] | selectivity ratio [3] | Activity [4] | Activity [5] | Activity [6] | Activity [7] | Activity [8] | Activity [9] | IC50 [10] [µM] | IC50 [11] [µM] | Ratio IC50 [12] | Ratio IC50 [13]
CC(C)=C[C@H](O)C[C@@H](C)[C@H]1CC[C@@]2(C)[C@@H]3[C@@H](O)C=C4[C@@H](CC[C@H](O)C4(C)C)[C@]3(C)CC[C@]12C (relative stereo) [BALSAMINOL F] | 20 | 1.5 | 1.4 | inactive | inactive | Active | Active | Toxic | Toxic | 27.3 | 18 | – | –
CC(C)=C[C@H](O)C[C@@H](C)[C@H]1CC[C@@]2(C)[C@@H]3[C@@H](O[C@@H]4O[C@H](CO)[C@@H](O)[C@@H](O)[C@H]4O)C=C4[C@@H](CC[C@H](O)C4(C)C)[C@]3(C)CC[C@]12C (relative stereo) [BALSAMINOSIDE B] | 6.3 | 4.8 | 2.3 | inactive | inactive | Active | Active | Toxic | Toxic | 14.2 | 2.9 | – | –
CC(C)=C[C@H](O)C[C@@H](C)[C@H]1CC[C@@]2(C)[C@@H]3[C@@H](O[C@@H]4O[C@H](CO)[C@@H](O)[C@H](O)[C@H]4O)C=C4[C@@H](CC[C@H](O)C4(C)C)[C@]3(C)CC[C@]12C [BALSAMINOSIDE C] | 7.2 | 7 | 3.3 | – | – | Active | – | – | – | 23.9 | 3.4 | – | –
CO[C@H]1C=C2[C@@H](CC[C@H](O)C2(C)C)[C@]2(C)CC[C@]3(C)[C@@H]([C@H](C)CC(C=C(C)C)O[C@@H]4O[C@H](CO)[C@@H](O)[C@H](O)[C@H]4O)CC[C@@]3(C)[C@H]12 (some centres not stated) [KUGUAGLYCOSIDE A] | 4.7 | 3.5 | 2.9 | – | – | – | – | – | – | 13.5 | 3.9 | – | –
CC(=O)O[C@H]1C=C2[C@@H](CC[C@H](OC(C)=O)C2(C)C)[C@]2(C)CC[C@]3(C)[C@@H]([C@H](C)C[C@H](C=C(C)C)OC(C)=O)CC[C@@]3(C)[C@H]12 [TRIACETYLBALSAMINOL F] | 0.4 | > 162 | > 343 | inactive | inactive | Active | Active | Non-toxic | Non-toxic | > 133 | 0.8 | 50 | 22.5
CC(C)=C[C@@H](C[C@@H](C)[C@H]1CC[C@@]2(C)[C@@H]3[C@@H](OC(=O)c4ccccc4)C=C4[C@@H](CC[C@H](OC(=O)c5ccccc5)C4(C)C)[C@]3(C)CC[C@]12C)OC(=O)c1ccccc1 [TRIBENZOYLBALSAMINOL F] | 68.4 | > 2.3 | > 2 | – | – | Active | – | – | – | > 133 | 57.3 | – | –
